Active and inactive are the calls of the source. No cut-off for these calls is given here.

In assay [1] the test system is Listeria monocytogenes. The assay is described as follows: Antibacterial activity against Listeria monocytogenes assessed as reduction in bacterial growth at 0.01 ug/ml incubated for 6 hrs by microplate reader assay. Type of assay: functional, organism-based. As to conditions: dose 0.01 µg/ml. Summed up:
(§1)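 Overnight 37°C BHI cultures (S. aureus Xen36; L. monocytogenes EGDe) diluted 1:100 into BHI with compound at 0.01 µg/mL in 25% PBS/10% DMSO (S. aureus) or 25% PBS/1% DMSO (Listeria). Controls: vehicle and 10 µg/mL levofloxacin. Shaken at 200 rpm, 37°C, 6 h; growth read on plate reader as percent growth; n=6 biological replicates, one-way ANOVA.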

In assay [2] the test system is Staphylococcus aureus. The assay is described as follows: Antibacterial activity against Staphylococcus aureus assessed as bacterial growth inhibition in presence of polymyxin B by microplate reader assay. The format is functional, organism-based. Summed up: (§2)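 Same diluted-culture BHI set-up (S. aureus Xen36 in 25% PBS/10% DMSO; L. monocytogenes EGDe in 25% PBS/1% DMSO) with each compound plus polymyxin B at 20, 40, 60 or 80 µg/mL. Incubated shaking at 200 rpm, 37°C; growth monitored by microplate reader.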

For assay [3], the system named is Listeria monocytogenes. The assay is described as follows: Antibacterial activity against Listeria monocytogenes assessed as bacterial growth inhibition in presence of polymyxin B by microplate reader assay. Type of assay: functional, organism-based. Summed up:
as §2

In assay [4] the test system is Staphylococcus aureus. The assay is described as follows: Antibacterial activity against Staphylococcus aureus assessed as reduction in bacterial growth at 0.01 ug/ml incubated for 6 hrs by microplate reader assay. The format is functional, organism-based. As to conditions: dose 0.01 µg/ml. A digest of the protocol: as §1
In a further assay the target is T1, NAD kinase 1 (Listeria monocytogenes serotype 4b (strain F2365), UniProt Q721J8).
T1 sequence (Q721J8 whole entry): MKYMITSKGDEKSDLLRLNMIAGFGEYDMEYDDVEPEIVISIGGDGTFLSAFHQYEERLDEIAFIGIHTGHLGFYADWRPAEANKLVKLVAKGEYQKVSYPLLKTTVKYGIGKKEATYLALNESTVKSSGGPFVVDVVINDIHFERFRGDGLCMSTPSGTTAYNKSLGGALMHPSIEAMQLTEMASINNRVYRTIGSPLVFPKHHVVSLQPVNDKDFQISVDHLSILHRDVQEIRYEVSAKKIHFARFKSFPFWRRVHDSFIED
The assay is described as follows: Inhibition of Listeria monocytogenes NADK1 expressed in Escherichia coli assessed as inhibition constant measured every 32 secs for 32 mins by absorbance based analysis.

Turning to `Nc1ncnc2c1ncn2[C@@H]1O[C@H](COCC#Cc2nc3c(N)ncnc3n2[C@@H]2O[C@H](CO)[C@@H](O)[C@H]2O)[C@@H](O)[C@H]1O`, the result with Listeria monocytogenes [1] was inactive.
Consider `Nc1ncnc2c1ncn2[C@@H]1O[C@H](CN2CC#Cc3nc4c(N)ncnc4n3[C@@H]3O[C@H](CNC(=O)NCCNC(=O)C2)[C@@H](O)[C@H]3O)[C@@H](O)[C@H]1O`, for which the outcome in the assay on Staphylococcus aureus [2] was Active. Further, the outcome with Listeria monocytogenes [3], in the assay on Staphylococcus aureus [4] and with Listeria monocytogenes [1] was inactive. On NAD kinase 1, the inhibition constant Ki amounted to 7.6 µM.
As to `Nc1ncnc2c1ncn2[C@@H]1O[C@H](CN2CC#Cc3nc4c(N)ncnc4n3[C@@H]3O[C@H](CNC(=O)CNC(=O)C2)[C@@H](O)[C@H]3O)[C@@H](O)[C@H]1O`, the result in the assay on Staphylococcus aureus [2] was Active. Moreover, the outcome in the assay with Listeria monocytogenes [3], in the assay on Staphylococcus aureus [4] and with Listeria monocytogenes [1] was inactive. The inhibition constant (Ki) at NAD kinase 1 was determined as 15 µM.
For `C[C@H]1COc2c(N3CCN(C)CC3)c(F)cc3c(=O)c(C(=O)O)cn1c23`, the outcome in the assay with Listeria monocytogenes [1] was inactive.
For the compound `NCCN(CC#Cc1nc2c(N)ncnc2n1[C@@H]1O[C@H](CNC(=O)CC(=O)O)[C@@H](O)[C@H]1O)C[C@H]1O[C@@H](n2cnc3c(N)ncnc32)[C@H](O)[C@@H]1O`, the Ki on NAD kinase 1 amounted to 53 µM.
On to `NCCS(=O)(=O)NC[C@H]1O[C@@H](n2c(C#CCOC[C@H]3O[C@@H](n4cnc5c(N)ncnc54)[C@H](O)[C@@H]3O)nc3c(N)ncnc32)[C@H](O)[C@@H]1O`, for which the Ki at NAD kinase 1 was 5.5 µM.
Turning to `NCC(=O)NC[C@H]1O[C@@H](n2c(C#CCN(CC(=O)O)C[C@H]3O[C@@H](n4cnc5c(N)ncnc54)[C@H](O)[C@@H]3O)nc3c(N)ncnc32)[C@H](O)[C@@H]1O`, on NAD kinase 1, the inhibition constant Ki was found to be 104 µM.
`Nc1ncnc2c1ncn2[C@@H]1O[C@H](CN2CC#Cc3nc4c(N)ncnc4n3[C@@H]3O[C@H](CNC(=O)CC(=O)NCC2)[C@@H](O)[C@H]3O)[C@@H](O)[C@H]1O`: in the assay on Staphylococcus aureus [2], the result was Active. In addition, the outcome in the assay on Listeria monocytogenes [3], with Staphylococcus aureus [4] and with Listeria monocytogenes [1] was inactive. Also, the Ki at NAD kinase 1 was 6.8 µM.
In the case of `NCCNC(=O)NC[C@H]1O[C@@H](n2c(C#CCN(CC(=O)O)C[C@H]3O[C@@H](n4cnc5c(N)ncnc54)[C@H](O)[C@@H]3O)nc3c(N)ncnc32)[C@H](O)[C@@H]1O`, the inhibition constant Ki at NAD kinase 1 amounted to 18 µM.
Turning to `Nc1ncnc2c1ncn2[C@@H]1O[C@H](CN2CC#Cc3nc4c(N)ncnc4n3[C@@H]3O[C@H](CNS(=O)(=O)CCNC(=O)C2)[C@@H](O)[C@H]3O)[C@@H](O)[C@H]1O`, in the assay on Staphylococcus aureus [2], the result was Active. Also, the outcome in the assay on Listeria monocytogenes [3], with Staphylococcus aureus [4] and with Listeria monocytogenes [1] was inactive. For the same compound, the inhibition constant Ki on NAD kinase 1 worked out at 0.054 µM.
Regarding `NCCCNC(=O)NC[C@H]1O[C@@H](n2c(C#CCN(CC(=O)O)C[C@H]3O[C@@H](n4cnc5c(N)ncnc54)[C@H](O)[C@@H]3O)nc3c(N)ncnc32)[C@H](O)[C@@H]1O`, the Ki on NAD kinase 1 is 16 µM.
On to `NCCS(=O)(=O)NC[C@H]1O[C@@H](n2c(C#CCN(CC(=O)O)C[C@H]3O[C@@H](n4cnc5c(N)ncnc54)[C@H](O)[C@@H]3O)nc3c(N)ncnc32)[C@H](O)[C@@H]1O`, for which the inhibitory constant (Ki) at NAD kinase 1 was found to be 91 µM.
Take `Nc1ncnc2c1ncn2[C@@H]1O[C@H](CN2CC#Cc3nc4c(N)ncnc4n3[C@@H]3O[C@H](CNC(=O)CCNC(=O)C2)[C@@H](O)[C@H]3O)[C@@H](O)[C@H]1O`: the result in the assay with Staphylococcus aureus [2] was Active. The result with Listeria monocytogenes [3], in the assay on Staphylococcus aureus [4] and in the assay on Listeria monocytogenes [1] was inactive. Also, at NAD kinase 1, the Ki stood at 0.504 µM.
`Nc1ncnc2c1ncn2[C@@H]1O[C@H](CN2CC#Cc3nc4c(N)ncnc4n3[C@@H]3O[C@H](CNC(=O)NCCCNC(=O)C2)[C@@H](O)[C@H]3O)[C@@H](O)[C@H]1O`: the outcome in the assay on Staphylococcus aureus [2] was Active. Besides, the result in the assay with Listeria monocytogenes [3], in the assay with Staphylococcus aureus [4] and with Listeria monocytogenes [1] was inactive. Also, the Ki on NAD kinase 1 was determined as 0.177 µM.
Regarding `NCCC(=O)NC[C@H]1O[C@@H](n2c(C#CCN(CC(=O)O)C[C@H]3O[C@@H](n4cnc5c(N)ncnc54)[C@H](O)[C@@H]3O)nc3c(N)ncnc32)[C@H](O)[C@@H]1O`, the inhibition constant (Ki) at NAD kinase 1 worked out at 19 µM.

The values above are taken from ChEMBL document CHEMBL5352450, “Synthesis and structure-activity relationship studies of original cyclic diadenosine derivatives as nanomolar inhibitors of NAD kinase from pathogenic bacteria” (Eur J Med Chem, 2023).
